Compound activity as filed in PubChem.
MC4R antag cAMP: human MC4R antagonism in cAMP assay | AID 540295 | inhibition, % at 6.5 µM | MC4R-expressing cells, MTII-stimulated cAMP, LANCE TR-FRET | P32245 | actives 0.48% (n = 360,000);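 active = inhibition above its plate's cutoff, the mean of tested wells on that plate plus 3 SD, cut at about 29% in these data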
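system = U2OS cells with stable human MC4R expression | also added = Melanotan II challenge after compound preincubation | dosing = one concentration, 6.5 µM nominal | incubation = compound 30 min, challenge 1 h, detection 1 h | measured by = TR-FRET with Eu-cAMP and labeled anti-cAMP, 671 nm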
Bfl-1 A1 inh: inhibitors of the anti-apoptotic protein A1, read as caspase activation; MEF A1-2A-BIM cells, Caspase-Glo 3/7 luminescence, 3 h; percent of clofoctol response, vehicle zero; caspase activation, % (no concentration beside the values); actives 0.066% (n = 330,000); AID 2462;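 active = over half of replicate activation scores above 10%, or exactly half above 10 with the replicate mean above 10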
MC4R barr agon: human MC4R agonism via beta-arrestin | activation, % at 8.9 µM | actives 0.98% (n = 360,000) | U2OS MC4R beta-arrestin complementation, luminescence; percent of melanotan II response, DMSO zero | AID 540308 | P32245;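 active = activation above a per-plate cutoff, the mean activation of sample wells on that plate plus 3 SD, cut at about 8% in these data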
CHOP UPR activ: activators of apoptotic arm of unfolded protein response (CHOP) | CHO-CHOP luciferase reporter, UPR activation, luminescence; percent of tunicamycin response over DMSO baseline | activation, % at 10 µM | actives 0.34% (n = 330,000);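 active = at 10 µM dose, activation of 40% or more, normalized to positive control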
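Dosing – one dose, 10 µM in 0.5% DMSO · System – CHO-CHOP cells, stable luciferase reporter of PERK-eIF2a-CHOP signalling · Input – 500 cells/well · Control set – tunicamycin 10 µg/mL final as positive, DMSO-only wells as negative · Timing – 6 h compound treatment, 37 °C · Measure – % activation vs tunicamycin · Technique – luminescence read with Steady-Glo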
UPR XBP1 act: adaptive UPR (XBP1) activation; CHO-XBP1 luciferase reporter, IRE1-XBP1 UPR activation, luminescence; percent of tunicamycin response, DMSO as zero; actives 0.33% (n = 330,000); activation, % at 20 µM; AID 463104;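 active = versus positive control, 20 µM dose yields 30% or more activation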
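Material: CHO-XBP1 cells stably carrying IRE1-XBP1-driven luciferase reporter | Medium: F12 with 10% serum | Compound dosing: 20 µM single concentration, DMSO 1% | Incubation: Overnight seeding at 37 °C, 6 h compound treatment at 37 °C | Detection: Steady-Glo luminescence read | Read-out basis: % activation of reporter signal versus tunicamycin and DMSO controls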
MC4R barr ag: human MC4R beta-arrestin agonism confirmation. shares compounds with MC4R barr agon. activation, % at 8.9 µM. U2OS MC4R beta-arrestin recruitment, luminescence; scaled DMSO 0%, Melanotan II 100%. actives 31% (n = 2,400);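 active = mean activation across replicates above the hit cutoff set in the earlier primary screen, cut at about 8% in these data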
MOR-DOR barr ag: activates mu-delta opioid heterodimer, MC4R agonist counter-screen; shares compounds with MC4R barr agon; U2OS PathHunter beta-arrestin, beta-gal luminescence; percent of deltorphin B response, DMSO zero; activation, % at 9.2 µM; actives 5.8% (n = 2,400); AID 602194;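 active = mean activation across replicates exceeds the hit threshold derived in the earlier primary screen, cut at about 18% in these data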
Target sequence (P35372 whole entry, looked up): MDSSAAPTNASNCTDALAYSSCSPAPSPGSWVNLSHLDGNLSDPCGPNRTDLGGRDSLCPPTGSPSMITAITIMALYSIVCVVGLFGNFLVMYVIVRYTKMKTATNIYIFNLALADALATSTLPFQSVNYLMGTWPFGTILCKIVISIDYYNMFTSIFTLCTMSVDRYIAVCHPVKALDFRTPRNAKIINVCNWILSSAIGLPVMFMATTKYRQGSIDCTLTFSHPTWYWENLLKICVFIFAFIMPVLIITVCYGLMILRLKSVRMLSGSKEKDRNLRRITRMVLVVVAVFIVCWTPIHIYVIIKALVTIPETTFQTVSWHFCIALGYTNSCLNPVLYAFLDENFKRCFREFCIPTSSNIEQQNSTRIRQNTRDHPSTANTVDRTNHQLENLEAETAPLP
Target sequence (P41143 whole entry, looked up): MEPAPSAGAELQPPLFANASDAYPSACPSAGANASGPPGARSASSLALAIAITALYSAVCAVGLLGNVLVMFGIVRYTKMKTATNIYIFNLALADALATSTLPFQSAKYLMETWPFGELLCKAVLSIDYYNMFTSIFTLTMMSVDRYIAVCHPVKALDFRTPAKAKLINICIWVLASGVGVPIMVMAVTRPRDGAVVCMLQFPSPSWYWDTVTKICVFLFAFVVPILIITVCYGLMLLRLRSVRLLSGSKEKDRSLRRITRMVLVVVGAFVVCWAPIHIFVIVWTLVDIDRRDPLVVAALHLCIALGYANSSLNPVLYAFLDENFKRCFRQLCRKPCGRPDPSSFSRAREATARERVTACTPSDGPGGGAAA
Of the large screens only hits and unclear results are named; the others gave an inactive call (follow-up assays come after a bar, where shown). A selection: hits, their analogues and other compounds. The true share with any hit is near 2%.

COc1ccccc1CN(C)C[C@@H]1OCc2cnnn2CCCC(=O)N([C@@H](C)CO)C[C@H]1C	none (no result: Bfl-1 A1 inh, CHOP UPR activ, UPR XBP1 act)
CCc1cnc(Nc2nc(C(N)Cc3ccc(F)cc3)cs2)nc1 (centres undefined)	none (no result: Bfl-1 A1 inh, CHOP UPR activ, UPR XBP1 act)
O=C(Nc1ccc(F)cc1F)c1csc(-c2cccs2)n1	MC4R barr agon 15 | MC4R barr ag inactive | MOR-DOR barr ag inactive
CC(=O)c1cccc(N/C=C\c2nnnn2-c2ccc(F)cc2)c1	MC4R barr agon 15.8 | MC4R barr ag inactive | MOR-DOR barr ag inactive
COc1ccc(Cl)cc1NC(=O)c1c(-c2ccccc2)noc1C	MC4R barr agon 27 | MC4R barr ag inactive | MOR-DOR barr ag inactive
O=C(CCCCCNc1nc(=S)[nH]c2ccccc12)NCCc1ccc(Cl)cc1	MC4R barr agon 12 | MC4R barr ag 11 | MOR-DOR barr ag inactive
Cc1ccc(OC(=O)COc2ccccc2)c(-n2nc3ccccc3n2)c1	none
NS(=O)(=O)c1ccc(N/N=C/c2cn(-c3ccccc3)nc2-c2cccs2)cc1	none
O=C1/C(=C/c2ccc(N3CCCC3)cc2)NC(=S)N1C1CC1	none
Oc1c(C(c2ccccc2)N2CCCCC2)ccc2ccccc12 (centres undefined)	none (no result: Bfl-1 A1 inh, CHOP UPR activ, UPR XBP1 act)
OCCCNc1ncnc2c1ncn2[C@H]1CN(Cc2ccc(Cl)cc2)C[C@@H](CO)O1	none (no result: Bfl-1 A1 inh, CHOP UPR activ, UPR XBP1 act)
CCCCCCn1c(=O)n2n(c1=O)[C@@H]1CN(S(=O)(=O)c3ccc(C)cc3)C[C@]1(O)[C@@H](OC(=O)NCc1ccccc1)C2	MC4R barr agon 10 (no result: Bfl-1 A1 inh, CHOP UPR activ, UPR XBP1 act) | MC4R barr ag 8.5 | MOR-DOR barr ag inactive
COc1cc(NC(=O)c2ccc(C)cc2)ccc1NC(=O)c1cc2ccccc2o1	none
Cc1c(C(=O)NCc2cccc(C(F)(F)F)c2)sc(=O)n1Cc1cccc(F)c1	none (no result: Bfl-1 A1 inh, CHOP UPR activ, UPR XBP1 act)
COc1cccc(C(O)c2nc(-c3ccc(F)c(Cl)c3)cs2)c1 (centres undefined)	none (no result: Bfl-1 A1 inh, CHOP UPR activ, UPR XBP1 act)
CC(C)c1ccccc1NC(=O)Nc1nnc([C@H]2C[C@H](O)[C@@H](CO)O2)s1	none (no result: Bfl-1 A1 inh, CHOP UPR activ, UPR XBP1 act)
COc1cc(-c2nc(-c3ccc(NC(=O)c4ccc5c(c4)OCO5)cc3)no2)cc(OC)c1OC	MC4R barr agon 23 | MC4R barr ag 28 | MOR-DOR barr ag 24
Cn1cnc([N+](=O)[O-])c1S(=O)(=O)Oc1ccccc1	none (no result: Bfl-1 A1 inh, CHOP UPR activ, UPR XBP1 act)
Cc1ccc(N2C(=O)/C(=C/c3ccco3)SC2=S)cc1	MC4R barr agon 23 | MC4R barr ag inactive | MOR-DOR barr ag inactive
Oc1ccccc1Nc1nc(NCC2CCCO2)c2ccccc2n1 (centres undefined)	none
CC(=O)N1CCc2cc(NC(=O)C3(C)CCN3Cc3ccc(C(C)C)cc3)ccc21 (centres undefined)	none (no result: Bfl-1 A1 inh, CHOP UPR activ, UPR XBP1 act)
Cc1ccc(C(=O)c2coc3c2C(=O)C(=O)c2ccccc2-3)cc1	MC4R barr agon 16 | MC4R barr ag 17 | MOR-DOR barr ag inactive
COc1ccc(NC(=S)N/N=C/c2ccc(F)c(F)c2)cc1	MC4R barr agon 14 | MC4R barr ag inactive | MOR-DOR barr ag inactive
C#CCOc1ccc(/C=C2\SC(=S)N(Cc3cccnc3)C2=O)cc1	MC4R barr agon 12.6 | MC4R barr ag inactive | MOR-DOR barr ag inactive
Oc1c(Br)cc(/C=N/Nc2ccc(Cl)nn2)cc1Br	none
O=C(CSc1nc2ccccc2s1)Nc1ccc2c(c1)oc1ccccc12	MC4R barr agon 17 | MC4R barr ag inactive | MOR-DOR barr ag inactive
Cn1c(SCC(=O)Nc2ccc3c(c2)oc2ccccc23)nnc1-c1ccccc1	MC4R barr agon 10 | MC4R barr ag inactive | MOR-DOR barr ag inactive
COc1cc2c(cc1NC(=O)COC(=O)[C@@H](NS(=O)(=O)c1cccc(Cl)c1)C(C)C)oc1ccccc12	none
Cc1nc(Oc2ccccc2)c2ccccc2n1	none
COc1cc(OC)c(NC(=O)c2c(-c3ccccc3)noc2C)cc1Cl	MC4R barr agon 25 | MC4R barr ag inactive | MOR-DOR barr ag inactive
Cc1ccc([C@H]2C[C@@H](O)[C@H](n3cc(C4CC4)nn3)CN2C(=O)c2cccs2)cc1	none (no result: Bfl-1 A1 inh, CHOP UPR activ, UPR XBP1 act)
COc1cc(NC(=O)CCN2CCN(c3ccccc3OC)CC2)cc(OC)c1	none (no result: Bfl-1 A1 inh, CHOP UPR activ, UPR XBP1 act)
CC1CCc2c(sc3ncn(CC(=O)N=Nc4c(O)[nH]c5ccccc45)c(=O)c23)C1 (centres undefined)	none
CC1=C(/C=C/C(C)=C/C=C/C(C)=C\C(=O)O)C(C)(C)CCC1	none
CCOC(=O)Cc1csc(N/N=C/c2cccc([N+](=O)[O-])c2)n1	MC4R barr agon 14 | MC4R barr ag inactive | MOR-DOR barr ag inactive
CC1(C)Oc2ccc3ccc(=O)oc3c2/C(=C/Nc2ccccc2)C1=O	MC4R barr agon 9.8 | MC4R barr ag inactive | MOR-DOR barr ag inactive
COc1ccc(-c2csc(NC(=O)c3ccccc3C(=O)O)n2)cc1	none
O=C(CNC(=O)N1CC(=O)Nc2ccccc21)Nc1ccc(Cl)cc1Cl	none (no result: Bfl-1 A1 inh, CHOP UPR activ, UPR XBP1 act)
Nc1c2nc(-c3ccccc3)[nH]c(=O)c2nc(=O)n1-c1ccccc1	MC4R barr agon 15 | MC4R barr ag inactive | MOR-DOR barr ag inactive
CCOC(=O)c1c(N)c2cc([N+](=O)[O-])ccc2n1C	MC4R barr agon 16 | MC4R barr ag inactive | MOR-DOR barr ag inactive
CCCCCCCCNC(=O)c1cccnc1SCC(=O)Nc1ccc(OC)cc1OC	MC4R barr agon 11 | MC4R barr ag 18 | MOR-DOR barr ag 29
O=C(/C=C/c1ccc(Cl)c([N+](=O)[O-])c1)Nc1ccc(N2CCCC2)c(Cl)c1	MC4R barr agon 11 | MC4R barr ag inactive | MOR-DOR barr ag inactive
O=C(CCCn1c(SCC(=O)c2ccc(F)cc2)nc2ccccc2c1=O)NCc1ccccc1	MC4R barr agon 24 | MC4R barr ag inactive | MOR-DOR barr ag inactive
CCOC(=O)COc1ccc2ccccc2c1/C=C/[N+](=O)[O-]	none (no result: CHOP UPR activ, UPR XBP1 act)
CC(=O)c1cccc(-c2ccnc3c2CC(C(=O)Nc2ccc(C(C)C)cc2)O3)c1 (centres undefined)	none (no result: Bfl-1 A1 inh, CHOP UPR activ, UPR XBP1 act)
O=C(C[n+]1cccc(NC(=O)c2ccccc2)c1)c1cccc([N+](=O)[O-])c1	none
Cc1ccnc(SCC(=O)Nc2oc(-c3ccccc3)c(-c3ccccc3)c2C#N)n1	MC4R barr agon 17 | MC4R barr ag inactive | MOR-DOR barr ag inactive
Cc1ccc(-c2nc3ncccc3o2)cc1NC(=O)c1ccc2c(c1)OCO2	none (no result: Bfl-1 A1 inh, CHOP UPR activ, UPR XBP1 act)
OC[C@@H]1CN(Cc2ccc(-c3ccccc3)cc2)C[C@H](n2cnc3c(NCc4ccco4)ncnc32)O1	none (no result: Bfl-1 A1 inh, CHOP UPR activ, UPR XBP1 act)
